Experimental data published in ChEMBL document CHEMBL5260840 (J Med Chem, 2019).
Active and inactive are the calls of the source. The rule behind the calls is not given here.

Assays:
[1] = molecular target: T1, von Hippel-Lindau disease tumor suppressor/Bromodomain-containing protein 7 (Homo sapiens) (UniProt Q9NPI1+P40337); assay: PROTAC activity at VHL/BRD7 in human Ri-1 cells assessed as BRD7 protein degradation in the presence of MG132 by Western blot analysis; format: cell-based
[2] = molecular target: T1, von Hippel-Lindau disease tumor suppressor/Bromodomain-containing protein 7 (Homo sapiens); assay: PROTAC activity at VHL/BRD7 in human Ri-1 cells assessed as BRD7 protein degradation in the presence of MLN4924 by Western blot analysis; format: cell-based
[3] = Kinetic aqueous solubility of the compound by laser nephelometry; format: physicochemical; settings: read-out: Kinetic_solubility
Method in brief: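 Laser nephelometry. DMSO stocks serially diluted from 10 mM to 0.5 mM, then mixed into water to give final 250–12 µM with 2.5% final DMSO. Triplicate aliquots read immediately.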

[4] = Stability in human plasma at 10 uM measured upto 180 mins by UPLC-MS/MS analysis; format: ADME, cell-free; settings: 3 h
[5] = molecular target: T1, von Hippel-Lindau disease tumor suppressor/Bromodomain-containing protein 7 (Homo sapiens); assay: PROTAC activity at VHL/BRD7 in human Ri-1 cells assessed as BRD7 protein degradation at 100 nM incubated for 4 hrs by MS proteomics analysis; format: cell-based
[6] = molecular target: T2, von Hippel-Lindau disease tumor suppressor/Bromodomain-containing protein 9 (Homo sapiens) (UniProt Q9H8M2+P40337); assay: PROTAC activity at VHL/BRD9 in human Ri-1 cells assessed as BRD9 protein degradation at 100 nM incubated for 4 hrs by MS proteomics analysis; format: cell-based
Method in brief: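 RI-1 cells treated in triplicate with compound (100 nM) or DMSO for 4 h; whole-cell proteome quantified by MS (6273 proteins), fold change versus control with t-test P-values.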

A204 = assay: Antiproliferative activity against human A204 cells assessed as inhibition of cell growth incubated for 7 days by CellTiterGlo assay; format: functional, cell-based; settings: A204, 168 h
[7] = molecular target: T1, von Hippel-Lindau disease tumor suppressor/Bromodomain-containing protein 7 (Homo sapiens); assay: PROTAC activity at VHL/BRD7 in human Ri-1 cells assessed as BRD7 protein degradation at 100 nM pre-incubated for 30 mins with VH298 followed by compound addition and measured after 4 hrs by Western blot analysis; format: cell-based
[8] = molecular target: T2, von Hippel-Lindau disease tumor suppressor/Bromodomain-containing protein 9 (Homo sapiens); assay: PROTAC activity at VHL/HiBiT-tagged BRD9 expressed in HEK293 assessed as BRD9 ubiquitination at 1 uM measured upto 60 mins by NanoBRET assay; format: cell-based
[9] = molecular target: T1, von Hippel-Lindau disease tumor suppressor/Bromodomain-containing protein 7 (Homo sapiens); assay: PROTAC activity at VHL/HiBiT-tagged BRD7 expressed in HEK293 assessed as BRD7 ubiquitination at 1 uM measured upto 60 mins by NanoBRET assay; format: cell-based
[10] = molecular target: T1, von Hippel-Lindau disease tumor suppressor/Bromodomain-containing protein 7 (Homo sapiens); assay: PROTAC activity at VHL/BRD7 in human Ri-1 cells assessed as remaining BRD7 protein level at 100 nM incubated for 4 hrs by Western blot analysis relative to control; format: cell-based
Method in brief: (§1)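 Ri-1 cells exposed to compound for the stated time before harvest; BRD9, BRD7 and β-actin measured by Western blot, band intensities quantified and set against DMSO-treated control.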

[11] = molecular target: T1, von Hippel-Lindau disease tumor suppressor/Bromodomain-containing protein 7 (Homo sapiens); assay: PROTAC activity at VHL/BRD7 in human Ri-1 cells assessed as remaining BRD7 protein level at 10 nM incubated for 4 hrs by Western blot analysis relative to control; format: cell-based
[12] = molecular target: T1, von Hippel-Lindau disease tumor suppressor/Bromodomain-containing protein 7 (Homo sapiens); assay: PROTAC activity at VHL/BRD7 in human Ri-1 cells assessed as remaining BRD7 protein level at 100 nM incubated for 1 hrs by Western blot analysis relative to control; format: cell-based; method in brief: as §1
[13] = molecular target: T2, von Hippel-Lindau disease tumor suppressor/Bromodomain-containing protein 9 (Homo sapiens); assay: PROTAC activity at VHL/BRD9 in human Ri-1 cells assessed as remaining BRD9 protein level at 10 nM incubated for 48 hrs by Western blot analysis relative to control; format: cell-based; method in brief: as §1
[14] = molecular target: T2, von Hippel-Lindau disease tumor suppressor/Bromodomain-containing protein 9 (Homo sapiens); assay: PROTAC activity at VHL/BRD9 in human Ri-1 cells assessed as remaining BRD9 protein level at 100 nM incubated for 24 hrs by Western blot analysis relative to control; format: cell-based; method in brief: as §1
[15] = molecular target: T2, von Hippel-Lindau disease tumor suppressor/Bromodomain-containing protein 9 (Homo sapiens); assay: PROTAC activity at VHL/BRD9 in human Ri-1 cells assessed as remaining BRD9 protein level at 10 nM incubated for 4 hrs by Western blot analysis relative to control; format: cell-based; method in brief: as §1
[16] = molecular target: T2, von Hippel-Lindau disease tumor suppressor/Bromodomain-containing protein 9 (Homo sapiens); assay: PROTAC activity at VHL/BRD9 in human Ri-1 cells assessed as remaining BRD9 protein level at 10 nM incubated for 24 hrs by Western blot analysis relative to control; format: cell-based; method in brief: as §1
[17] = molecular target: T2, von Hippel-Lindau disease tumor suppressor/Bromodomain-containing protein 9 (Homo sapiens); assay: PROTAC activity at VHL/BRD9 in human Ri-1 cells assessed as remaining BRD9 protein level at 100 nM incubated for 1 hrs by Western blot analysis relative to control; format: cell-based; method in brief: as §1
[18] = molecular target: T2, von Hippel-Lindau disease tumor suppressor/Bromodomain-containing protein 9 (Homo sapiens); assay: PROTAC activity at VHL/BRD9 in human Ri-1 cells assessed as remaining BRD9 protein level at 10 nM incubated for 30 mins by Western blot analysis relative to control; format: cell-based; method in brief: as §1
[19] = molecular target: T2, von Hippel-Lindau disease tumor suppressor/Bromodomain-containing protein 9 (Homo sapiens); assay: PROTAC activity at VHL/BRD9 in human Ri-1 cells assessed as remaining BRD9 protein level at 1 nM incubated for 8 hrs by Western blot analysis relative to control; format: cell-based; method in brief: as §1
[20] = molecular target: T2, von Hippel-Lindau disease tumor suppressor/Bromodomain-containing protein 9 (Homo sapiens); assay: PROTAC activity at VHL/BRD9 in human Ri-1 cells assessed as remaining BRD9 protein level at 0.1 nM incubated for 8 hrs by Western blot analysis relative to control; format: cell-based; method in brief: as §1
[21] = molecular target: T2, von Hippel-Lindau disease tumor suppressor/Bromodomain-containing protein 9 (Homo sapiens); assay: PROTAC activity at VHL/BRD9 in human Ri-1 cells assessed as remaining BRD9 protein level at 1 nM incubated for 2 hrs by Western blot analysis relative to control; format: cell-based; method in brief: as §1
[22] = molecular target: T1, von Hippel-Lindau disease tumor suppressor/Bromodomain-containing protein 7 (Homo sapiens); assay: PROTAC activity at VHL/BRD7 in human Ri-1 cells assessed as remaining BRD7 protein level at 10 nM incubated for 8 hrs by Western blot analysis relative to control; format: cell-based; method in brief: as §1
[23] = molecular target: T1, von Hippel-Lindau disease tumor suppressor/Bromodomain-containing protein 7 (Homo sapiens); assay: PROTAC activity at VHL/BRD7 in human Ri-1 cells assessed as remaining BRD7 protein level at 1 nM incubated for 8 hrs by Western blot analysis relative to control; format: cell-based
[24] = molecular target: T1, von Hippel-Lindau disease tumor suppressor/Bromodomain-containing protein 7 (Homo sapiens); assay: PROTAC activity at VHL/BRD7 in human Ri-1 cells assessed as remaining BRD7 protein level at 10000 nM incubated for 2 hrs by Western blot analysis relative to control; format: cell-based; method in brief: as §1
[25] = molecular target: T1, von Hippel-Lindau disease tumor suppressor/Bromodomain-containing protein 7 (Homo sapiens); assay: PROTAC activity at VHL/BRD7 in human Ri-1 cells assessed as remaining BRD7 protein level at 10 nM incubated for 2 hrs by Western blot analysis relative to control; format: cell-based
[26] = molecular target: T1, von Hippel-Lindau disease tumor suppressor/Bromodomain-containing protein 7 (Homo sapiens); assay: PROTAC activity at VHL/BRD7 in human Ri-1 cells assessed as remaining BRD7 protein level at 10 nM incubated for 48 hrs by Western blot analysis relative to control; format: cell-based; method in brief: as §1
[27] = molecular target: T1, von Hippel-Lindau disease tumor suppressor/Bromodomain-containing protein 7 (Homo sapiens); assay: PROTAC activity at VHL/BRD7 in human Ri-1 cells assessed as remaining BRD7 protein level at 100 nM incubated for 48 hrs by Western blot analysis relative to control; format: cell-based; method in brief: as §1
[28] = molecular target: T1, von Hippel-Lindau disease tumor suppressor/Bromodomain-containing protein 7 (Homo sapiens); assay: PROTAC activity at VHL/BRD7 in human Ri-1 cells assessed as maximal degradation by Western blot analysis relative to control; format: cell-based
[29] = molecular target: T3, Von Hippel-Lindau disease tumor suppressor/Elongin B/Elongin C (Homo sapiens) (UniProt P40337+Q15370+Q15369); assay: Negative co-operative binding affinity to 6His-tagged human VHL/ElonginC/ElonginB expressed in Escherichia coli BL21 (DE3) cells assessed as total gibb's free energy change in the presence of BRD9-BD as complex with compound by ITC analysis
[30] = molecular target: T3, Von Hippel-Lindau disease tumor suppressor/Elongin B/Elongin C (Homo sapiens); assay: Co-operative binding affinity to 6His-tagged human VHL/ElonginC/ElonginB expressed in Escherichia coli BL21 (DE3) cells assessed as maximal intensity in the presence of BRD9-BD as complex with compound incubated for 1 hrs by AlphaLISA proximity assay

T1 sequence (P40337 whole entry, looked up): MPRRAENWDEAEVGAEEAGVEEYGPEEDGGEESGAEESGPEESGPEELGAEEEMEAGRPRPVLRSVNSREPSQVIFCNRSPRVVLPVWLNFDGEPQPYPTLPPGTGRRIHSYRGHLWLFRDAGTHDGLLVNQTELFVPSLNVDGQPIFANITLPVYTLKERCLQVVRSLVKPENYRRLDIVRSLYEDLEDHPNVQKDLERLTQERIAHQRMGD
T1 sequence (Q9NPI1 whole entry, looked up): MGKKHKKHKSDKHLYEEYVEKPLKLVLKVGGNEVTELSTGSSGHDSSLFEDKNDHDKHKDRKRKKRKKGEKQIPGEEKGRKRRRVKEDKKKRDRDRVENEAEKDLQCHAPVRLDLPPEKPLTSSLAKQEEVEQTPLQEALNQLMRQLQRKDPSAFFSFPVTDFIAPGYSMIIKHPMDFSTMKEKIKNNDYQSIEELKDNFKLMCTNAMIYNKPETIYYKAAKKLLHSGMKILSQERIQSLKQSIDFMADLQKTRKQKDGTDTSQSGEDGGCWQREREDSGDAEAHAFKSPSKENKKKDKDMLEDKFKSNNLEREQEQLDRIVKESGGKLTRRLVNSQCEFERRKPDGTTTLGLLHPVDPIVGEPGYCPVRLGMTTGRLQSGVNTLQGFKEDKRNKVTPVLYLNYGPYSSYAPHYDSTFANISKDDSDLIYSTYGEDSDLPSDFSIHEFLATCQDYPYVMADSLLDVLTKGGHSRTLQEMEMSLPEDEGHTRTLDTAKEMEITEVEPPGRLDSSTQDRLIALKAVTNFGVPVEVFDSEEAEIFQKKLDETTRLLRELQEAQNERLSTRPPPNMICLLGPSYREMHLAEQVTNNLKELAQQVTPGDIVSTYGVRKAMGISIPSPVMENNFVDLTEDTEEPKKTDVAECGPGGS
T2 sequence (P40337 whole entry, looked up): as the sequence (P40337 whole entry, looked up) above
T2 sequence (Q9H8M2 whole entry, looked up): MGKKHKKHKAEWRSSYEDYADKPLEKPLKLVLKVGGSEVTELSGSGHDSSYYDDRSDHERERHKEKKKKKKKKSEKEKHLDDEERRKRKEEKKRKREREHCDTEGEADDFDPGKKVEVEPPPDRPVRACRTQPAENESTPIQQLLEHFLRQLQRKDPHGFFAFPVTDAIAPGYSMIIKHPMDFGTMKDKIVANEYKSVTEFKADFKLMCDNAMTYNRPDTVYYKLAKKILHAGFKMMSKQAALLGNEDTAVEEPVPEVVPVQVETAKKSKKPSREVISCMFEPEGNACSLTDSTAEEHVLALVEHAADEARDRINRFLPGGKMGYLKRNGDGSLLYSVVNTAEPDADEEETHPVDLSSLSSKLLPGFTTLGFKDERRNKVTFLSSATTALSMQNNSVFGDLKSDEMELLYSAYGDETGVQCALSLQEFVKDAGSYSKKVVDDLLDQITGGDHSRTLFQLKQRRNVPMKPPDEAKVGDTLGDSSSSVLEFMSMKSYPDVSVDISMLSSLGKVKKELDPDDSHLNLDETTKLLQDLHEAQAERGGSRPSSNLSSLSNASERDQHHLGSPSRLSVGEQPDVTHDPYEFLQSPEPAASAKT
T3 sequence (P40337 whole entry, looked up): as the sequence (P40337 whole entry, looked up) above
T3 sequence (Q15369 whole entry, looked up): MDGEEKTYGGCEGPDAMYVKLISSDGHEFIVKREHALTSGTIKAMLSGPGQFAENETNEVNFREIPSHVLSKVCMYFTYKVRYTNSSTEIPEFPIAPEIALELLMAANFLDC
T3 sequence (Q15370 whole entry, looked up): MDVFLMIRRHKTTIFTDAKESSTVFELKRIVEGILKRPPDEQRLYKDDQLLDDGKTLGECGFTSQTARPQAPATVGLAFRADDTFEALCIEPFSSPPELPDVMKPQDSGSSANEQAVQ

COc1cc(-c2cn(C)c(=O)c3cnccc23)cc(OC)c1CN1CCN(CCCCCOc2cc(-c3scnc3C)ccc2CNC(=O)[C@@H]2C[C@@H](O)CN2C(=O)[C@@H](NC(=O)C2(F)CC2)C(C)(C)C)CC1
Activity [1]: inactive | Activity [2]: inactive | solubility kinetic [3]: ≤ 100 µM | Stability [4]: Stable | Activity [5]: Active | Activity [6]: Active | IC50 (A204): 39.8 nM | Activity [7]: inactive | Activity [8]: Active | Activity [9]: Active | Activity [10]: 7% | Activity [11]: 42% | Activity [12]: 31% | Activity [13]: 2% | Activity [14]: 2% | Activity [15]: 31% | Activity [16]: 17% | Activity [17]: 34% | Activity [18]: 50% | Activity [19]: 62% | Activity [20]: 80% | Activity [21]: 98% | Activity [22]: 33% | Activity [23]: 100% | Activity [24]: 75% | Activity [25]: 52% | Activity [26]: 12% | Activity [27]: 3% | Emax [28]: > 90% | deltaG [29]: -21.7 kcal/mol | Activity [30]: 1.47 10^6No_unit
